Bioassay records: PubChem BioAssay, several laboratories
CTSL1 counter: blocks F. hepatica cathepsin L1 in PFM18AAP counter-screen; inhibition, % at 5.96 µM; hit rate 0.49% among 300,000; AID 1906; recombinant F. hepatica cathepsin L1, Z-Leu-Arg-MCA fluorescence;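 active = inhibition above the mean of all tested compounds plus 3 SD, set per screening campaign, cut at about 17% in these data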;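 also: 0% = plate median of test compound wells and 100% = 1 µM Z-Phe-Ala-diazomethylketone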
PAD4 FP inh: inhibitors of human PAD4; Q9UM07; recombinant PAD4, RCA probe fluorescence polarization; inhibition, % at 6.36 µM; hit rate 0.41% among 330,000;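 active = percent inhibition above a cutoff equal to the mean of all tested compounds plus 3 SD, cut at about 15% in these data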;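 also: 0% = PAD4 with RCA probe and DMSO and 100% = probe without PAD4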
Apaf1 inhib: human Apaf-1 inhibition. reconstituted apoptosome caspase-3 activity, DEVD-Rh110 fluorescence. inhibition, % at 20 µM. hit rate 0.71% among 330,000. AID 489030; active = inhibition of at least 40% at 20 µM;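 also: plate controls were DMSO wells for no effect and DEVD-CHO caspase inhibitor wells for full effect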
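System – cell-free apoptosome with Apaf-1, procaspase-3 and caspase-9 · Buffer or medium – pH 7.5 Hepes buffer with CHAPS, BSA, DTT · Also added – cytochrome c with DEVD-Rh110 · Times – 30 min compound preincubation, 50 min activation, room temperature · Technique – Rh110 fluorescence intensity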
TDP2 absorb: blocks human TDP2 phosphodiesterase activity; O95551; recombinant TDP2, T5PNP hydrolysis, p-nitrophenol absorbance 415 nm; inhibition, % at 12.8 µM; hit rate 0.34% among 370,000;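 active = inhibition above the mean of all tested compounds plus 3 SD, set per campaign, cut at about 25% in these data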;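 also: 0% = DMSO with enzyme and 100% = buffer with substrate but no TDP2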
Target sequence (O95551 whole entry, looked up): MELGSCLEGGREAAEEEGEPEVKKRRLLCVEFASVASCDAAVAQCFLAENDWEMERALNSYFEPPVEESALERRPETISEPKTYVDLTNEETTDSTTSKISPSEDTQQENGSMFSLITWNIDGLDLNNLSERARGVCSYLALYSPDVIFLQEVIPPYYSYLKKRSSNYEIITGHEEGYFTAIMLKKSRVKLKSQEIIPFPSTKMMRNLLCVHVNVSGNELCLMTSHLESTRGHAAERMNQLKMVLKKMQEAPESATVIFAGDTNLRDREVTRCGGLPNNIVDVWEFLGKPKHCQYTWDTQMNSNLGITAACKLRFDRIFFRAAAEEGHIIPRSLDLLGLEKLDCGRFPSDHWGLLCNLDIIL
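Incubation: 2 h at 37 °C; Test system: recombinant human TDP2; Quantity: enzyme 120 nM; Read-out basis: percent inhibition; Medium: 50 mM Tris-HCl pH 7.5 with Mg2+, KCl, DTT, BSA; Repeats: single replicate; Compound: 12.8 µM single point, 1% DMSO; Signal: epi absorbance; Reagent: 5 mM T5PNP chromogenic substrate; Benchmarks: no-enzyme high, DMSO-plus-enzyme low.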
GSTO1 counter: blocks human GSTO1 in RBBP9 counter-screen. P78417. recombinant GSTO1, activity-based probe fluorescence polarization. inhibition, % at 5.96 µM. hit rate 1.1% among 300,000;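 active = inhibition above the campaign mean inhibition plus 3 SD, cut at about 35% in these data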;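 also: 0% = GSTO1-1 with DMSO and 100% = wells lacking GSTO1-1 enzyme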
Target sequence (P78417 whole entry, looked up): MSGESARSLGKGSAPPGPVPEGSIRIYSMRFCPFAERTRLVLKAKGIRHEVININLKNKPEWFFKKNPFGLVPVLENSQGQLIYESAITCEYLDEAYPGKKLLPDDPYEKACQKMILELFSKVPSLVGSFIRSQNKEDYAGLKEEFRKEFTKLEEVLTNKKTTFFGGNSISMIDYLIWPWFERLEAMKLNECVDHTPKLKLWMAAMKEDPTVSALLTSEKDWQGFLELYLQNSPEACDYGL
The depositor's hits bear a star. Rows were chosen to be rich in hits. Some 1.8% of all compounds tested hit in one or more screens of this group.

CC1=NN(c2ccccc2)C(=O)C1N=Nc1cccc(O)c1 (stereo not given) was read as CTSL1 counter -3, PAD4 FP inh -6, Apaf1 inhib 2, TDP2 absorb 0 and GSTO1 counter -1.
Screening Cc1ccccc1N(C)C(=O)Cn1nnc(-c2ccccc2F)n1 returned TDP2 absorb -1.
For CCCc1cc(=O)[nH]c(SCC(=O)c2ccc(S(=O)(=O)N3CCCC3)cc2)n1 the results were CTSL1 counter 2, PAD4 FP inh -1, Apaf1 inhib 8, TDP2 absorb 12 and GSTO1 counter 37*.
For COc1ccccc1N1C(=O)CC(N(O)c2ccccc2)C1=O (stereo not given) the results were CTSL1 counter -2, PAD4 FP inh 5, Apaf1 inhib 2, TDP2 absorb -14 and GSTO1 counter 7.
For C[C@@H]1[C@@H](O)C[C@]2(C[C@@H](O)c3ccccc3O2)O[C@H]1c1ccccc1 the results were TDP2 absorb -2.
Nc1ccccc1Nc1ccccc1 was read as CTSL1 counter 19*, PAD4 FP inh -3, Apaf1 inhib 5, TDP2 absorb -1 and GSTO1 counter 8.
For Cc1ccc(S(=O)(=O)CCC(=O)c2cccc([N+](=O)[O-])c2)cc1 the results were CTSL1 counter 20*, PAD4 FP inh 5, Apaf1 inhib 4, TDP2 absorb 4 and GSTO1 counter 0.
Fc1cccc(Cn2ccc3ccc(-c4ccc5ccn(Cc6cccc(F)c6)c5c4)cc32)c1 was read as TDP2 absorb 7.
O=[N+]([O-])c1cccc(C2=Nn3c(nnc3-c3ccccc3)SC2)c1 was read as TDP2 absorb 4.
For Cc1cccc(-c2cccc3c4c([nH]c23)[C@@H]2C[C@H](N(C)C(=O)c3ccccc3F)[C@H]([C@H](C)O)CN2CC4)c1 the results were TDP2 absorb 7.
Screening CCN(CC)CCN(C(=O)CCS(=O)(=O)c1ccccc1)c1nc2cc(C)cc(C)c2s1 returned CTSL1 counter 34*, PAD4 FP inh 1, Apaf1 inhib 35, TDP2 absorb 2 and GSTO1 counter 8.
For COc1ccccc1-c1ccc(Nc2ccc(C(=O)N3CCOCC3)cc2)nn1 the results were CTSL1 counter 18*, PAD4 FP inh 1, Apaf1 inhib -6, TDP2 absorb -3 and GSTO1 counter 5.
For COc1cc(C(=O)ON=C2C3CC4CC(C3)CC2C4)cc(OC)c1OC the results were CTSL1 counter 36*, PAD4 FP inh 5, Apaf1 inhib 4, TDP2 absorb -7 and GSTO1 counter -3.
Screening CCOC(=O)NC1(Nc2ccc(C)cc2)Oc2ccccc2O1 returned CTSL1 counter 0, PAD4 FP inh -3, Apaf1 inhib 7, TDP2 absorb -8 and GSTO1 counter 82*.
CCOC(=O)CC[C@H](NC(=O)[C@@H]1CC=C[C@@H]2CCN(Cc3ccc(Cl)cc3)C(=O)[C@@H]21)C(=O)OCC was read as TDP2 absorb -6.
Screening CCOC(=O)COc1ccc2ccccc2c1/C=C/[N+](=O)[O-] returned CTSL1 counter 3, PAD4 FP inh 0, TDP2 absorb 5 and GSTO1 counter -2.
`COC(=O)CC1OCC=C2CN3CCC45C6=CC(=O)C(=O)C([N+](=O)[O-])=C6NC4C1C2CC35` (stereo not given) gave TDP2 absorb 68*.
`FC(F)(F)c1ccccc1/C=N/Nc1ccccn1` gave CTSL1 counter 1, PAD4 FP inh -3, Apaf1 inhib 9, TDP2 absorb 1 and GSTO1 counter 0.
`CCOc1cc(C2CC(=O)N3CN(C4CCCCC4)CSC3=C2C#N)ccc1O` (stereo not given) gave CTSL1 counter 80*, PAD4 FP inh -7, Apaf1 inhib 28, TDP2 absorb -8 and GSTO1 counter 13.
For Cn1nc(C(=O)OCc2ccc(F)cc2)c2ccccc2c1=O the results were CTSL1 counter -2, PAD4 FP inh -2, Apaf1 inhib 1, TDP2 absorb -4 and GSTO1 counter -2.
`O=C(OCc1ccccc1)[C@H](Cc1ccccc1)NC(=O)[C@@H]1CC=C[C@@H]2CCN(Cc3ccccc3)C(=O)[C@@H]21` gave TDP2 absorb 0.
Screening O=C(O)/C=C\C(=O)Nc1ccc(N2CCN(c3ccc(Cl)c(Cl)c3)CC2)cc1 returned CTSL1 counter 8, PAD4 FP inh -3, Apaf1 inhib 25, TDP2 absorb 0 and GSTO1 counter 28.
Screening O=C1Nc2ccccc2C(O)(C(=O)NCc2ccco2)N1c1ccc(Cl)c(Cl)c1 (stereo not given) returned CTSL1 counter 66*, PAD4 FP inh 1, Apaf1 inhib 8 and GSTO1 counter -2.
Screening CCN(CC)C(=O)c1oc(=O)c2ccccc2c1-c1ccc(C)cc1 returned TDP2 absorb -7.
For Cc1[nH]n(-c2ccccc2)c(=O)c1C(C[N+](=O)[O-])c1ccc(Cl)cc1 (stereo not given) the results were CTSL1 counter 1, PAD4 FP inh -1, Apaf1 inhib 88*, TDP2 absorb 27* and GSTO1 counter 61*.
For CCOc1ccc(-n2c(SCC(=O)NN=Cc3ccc(C(=O)O)cc3)nnc2-c2cccnc2)cc1 the results were TDP2 absorb 5.
For C1=CC2c3ccccc3NC(c3ccncc3)C2C1 (stereo not given) the results were CTSL1 counter 0, PAD4 FP inh -9, Apaf1 inhib 49*, TDP2 absorb 12 and GSTO1 counter 47*.
`O=Cc1[nH]c2ccccc2c1N(C(=O)CCl)c1ccc([N+](=O)[O-])cc1` gave CTSL1 counter 2, PAD4 FP inh 11, Apaf1 inhib 9, TDP2 absorb 1 and GSTO1 counter 73*.
For COc1ccccc1C(=O)N1CCN(C(=O)[C@@H](Cc2ccccc2)NC(=O)[C@H]2O[C@@H](n3ccc(=O)[nH]c3=O)[C@H](O)[C@@H]2O)CC1 the results were TDP2 absorb -18.
Screening COCc1cc(N2CCN(C(=O)OC(C)(C)C)C[C@H]2C)ccc1N1CCN(Cc2ccccc2)[C@@H](C)C1 returned TDP2 absorb 10.
Screening CC(=O)N1c2ccccc2C(C)=NCC1C(=O)NC1CCCCC1 (stereo not given) returned TDP2 absorb 2.
`COC[C@@H]1CCCN1c1ccc2c(c1)OCCCN(C1CC1)S2(=O)=O` gave TDP2 absorb 3.
O=C(CNC(=O)c1ccccc1)OCC(=O)N1c2ccccc2Sc2ccccc21 was read as CTSL1 counter 34*, PAD4 FP inh 2, Apaf1 inhib -8, TDP2 absorb 5 and GSTO1 counter 1.
CN(C)CCCN(C(=O)CCS(=O)(=O)c1ccccc1)c1nc2cc3c(cc2s1)OCO3 was read as CTSL1 counter 29*, PAD4 FP inh -2, Apaf1 inhib -4, TDP2 absorb 2 and GSTO1 counter -1.
COc1ccc(N2C[C@@]3(O)CC[C@@H](O)[C@@H](OC)[C@@H]3[C@@](C)(O)[C@@H]2CC=C(C)C)cc1 was read as TDP2 absorb -1.
